# Screening results (PubChem BioAssay)
# Compounds with a hit are over-represented: about 1.3% of the library has one in this group of screens.
# Tn6 DDE FP – inhibitors of Tn6 peptide binding to fibrin DD(E), primary screen, biochemical, fluorescence polarization, human fibrin, Tn6 probe. Fibrin DD(E) TRITC-Tn6 fluorescence polarization displacement. inhibition, % at 8.3 µM. actives 0.21% (n = 370,000). AID 720509, 2013;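 active means inhibition above a per-campaign cutoff: mean of compounds within control limits plus 3 SD, cut at about 15% in these data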
# DDE Tn7 FP inh – inhibitors of Tn7 peptide binding to fibrin DD(E), primary screen, biochemical, fluorescence polarization, human fibrin, Tn7 probe; Fibrinogen beta chain (Homo sapiens), P02675; FP displacement of FITC-Tn7 peptide from fibrin DD(E); 0% = median of compound wells per plate; inhibition, % at 8.3 µM; actives 0.13% (n = 370,000);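 active means inhibition above the mean of compounds falling within the control limits plus 3 SD of them, cut at about 14% in these data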
#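 Measure: % inhibition scaled between sample-field median and high-control FP; Test system: human fibrin DD(E); Quantity: 2 µM final DD(E) protein; Doses: one dose, 8.3 µM nominal; Schedule: compound with protein 10 min, then 3 h after probe, room temperature; Detection: fluorescence polarization; Medium: Tris buffer with calcium and detergent, pH 7.8.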
# NRP1-CendR mod – modulators of CendR peptide binding to NRP-1, primary screen, biochemical, fluorescence polarization, uHTS | actives 0.85% (n = 360,000) | FAM-RPARPAR peptide binding to NRP-1 | Neuropilin-1 (Homo sapiens), O14786 | inhibition, % at 25 µM;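 active means inhibition or corrected inhibition above about 18%, plus a signal ratio from 0.5 to 1.5, limit read from the data, passing the limit was not always enough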
# aDG glyco act – activators of alpha-DG glycosylation, primary screen, uHTS, Pro5-aDG cells, AlphaScreen; alpha-DG glycosylation AlphaScreen (IIH6); 0% Pro5, 100% B10-LARGE cell signal; activation, % at 10 µM; actives 0.22% (n = 360,000); AID 624168, 2012;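 active means activation of at least 8% versus controls, or a plate z-score of at least 8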;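 further: Pro5 are CHO cells carrying HIG-tagged alpha-DG that lacks glycosylation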
# aDG conf – alpha-DG glycosylation enhancers, retest, confirmation, single concentration, Pro5-aDG cells | shares compounds with aDG glyco act | IIH6 AlphaLISA; scaled to LARGE-overexpressing B10 cells as 100% | activation, % at 10 µM (by protocol) | actives 17% (n = 600) | AID 651671, 2012;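 active means activation of at least 7% in one or more replicates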;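 further: cells exposed to compound for two days before detection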
# Hits are given with their value; n = inactive; x = not tested or not shown.
SMILES,Tn6 DDE FP,DDE Tn7 FP inh,NRP1-CendR mod,aDG glyco act,aDG conf
Cc1ccc(N(CC(=O)NC(C)c2ccccc2)S(=O)(=O)c2c(C)n[nH]c2C)cc1 (configuration not stated),n,n,n,5.6,n
CCCOc1ccc(C(=O)N(CC(C)C)c2c(N)n(Cc3ccccc3)c(=O)[nH]c2=O)cc1,n,n,n,5.7,n
FC(F)(F)c1ccccc1NC(=S)Nn1cnnc1,n,n,n,n,x
COc1cc(C(=O)NCCC(=O)NCCN2CCOCC2)cc(OC)c1OC,x,x,n,n,x
CC(C)n1cc(CN2CCCC(C(=O)Nc3cccc(-c4cc5ccccc5[nH]4)c3)C2)cn1 (configuration not stated),n,n,n,8.8,5.3
CCOc1ccc(C(=O)NCC(c2cccs2)N2CCOCC2)cc1 (configuration not stated),n,n,n,n,x
CC1=C(C(=O)N2CCOCC2)CC(CC(=O)NCCc2ccccn2)C(=O)N1Cc1ccc(F)cc1 (configuration not stated),n,n,n,n,x
CNc1nc(-c2c[nH]c3ccccc23)cs1,n,n,n,10.9,7.9
Cc1nn(C)c(C)c1/C=C/C(=O)O,n,n,n,n,x
O=C(CCc1ccccc1)N[C@H]1[C@H](OCc2ccccc2)CCC[C@@]12C(=O)N(Cc1ccccc1)c1ccc(-c3ccccn3)cc12,n,n,x,x,x
CC(=O)Nc1ccc(NC(=O)CSCCc2ccccn2)cc1,n,n,n,4.5,n
COc1ccc(CNS(=O)(=O)c2cc(Cl)ccc2N2CC[C@@H](O)C2)cc1,n,n,x,x,x
CCn1nc(C)c(CCC(=O)O)c1C,n,n,n,n,x
CC1(C(=O)N/N=C/c2ccc([N+](=O)[O-])o2)CC1(Br)Br (configuration not stated),n,n,n,4.6,n
Cc1ccccc1N1CCN(C2=Nc3ccccc3Sc3ccccc32)CC1,n,n,x,x,x
c1ccc(-c2nc(N3CCOCC3)c3ccccc3n2)nc1,n,n,n,7.0,n
O=C(Nc1ccccc1F)c1ccc([N+](=O)[O-])s1,n,n,n,16.3,3.7
CCCN(CCC)C(=O)C1CCCN(S(=O)(=O)c2ccc3c(c2)oc(=O)n3C)C1 (configuration not stated),n,n,n,8.0,n
Cc1[nH]c2ccccc2c1-c1csc(N)n1,n,n,n,n,x
COC(=O)[C@]12C[C@H](CC(=O)NCC34CC5CC(CC(C5)C3)C4)C(=O)N(Cc3ccc4c(c3)OCO4)C1=C[C@H](C(C)(C)C)O[C@@H]2C,n,n,x,x,x
O=C(CSCc1cccc(Br)c1)NC1CC1,n,n,n,5.3,n
COC(=O)[C@]12C[C@H](CC(=O)NCc3ccc(C)o3)C(=O)N(Cc3ccccc3)C1=C[C@H](C(C)C)O[C@@H]2C1CC1,n,n,x,x,x
CCOC(=O)c1sc2nc3n(c(=O)c2c1C)CCCCC3,n,n,n,n,x
CC(Sc1nccn1C)C(=O)c1c(N)n(C)c(=O)n(C)c1=O (configuration not stated),n,n,n,n,x
CCN(CC)c1nc(Oc2ccc(=O)[nH]n2)nc(N2CCOCC2)n1,n,n,n,n,x
SMILES,Tn6 DDE FP,DDE Tn7 FP inh,NRP1-CendR mod,aDG glyco act,aDG conf
COc1ccc(Cn2cc(CN3[C@@H](c4ccccc4)COc4cc(Br)ccc4S3(=O)=O)nn2)cc1,n,n,x,x,x
COc1ccccc1Cc1c(-c2ccccc2)nc2c3ccccc3ccn12,n,n,x,x,x
CCOc1ccccc1N(CC(=O)N1CCc2ccccc2C1)S(C)(=O)=O,n,n,n,n,x
O=C(Nc1cccc2ccccc12)c1ccc([N+](=O)[O-])s1,n,n,n,12.5,5.7
COc1ccc(N=C2C(=Nc3ccc(OC)cc3)N(c3ccc(OC)cc3)C(=S)N2C(=O)c2ccc(OC)cc2)cc1,n,n,n,n,x
COc1cc(NC(=O)CNC(=O)Cn2c(C)cc3ccccc3c2=O)cc(OC)c1OC,n,n,n,3.3,n
COC(=O)c1cc(S(=O)(=O)N2CCN(c3cccc(C(F)(F)F)c3)CC2)cn1C,n,n,x,x,x
CC(Oc1cccc(Cl)c1)C(=O)Nc1ccc(S(=O)(=O)N(C)C2CCN(C)CC2)cc1 (configuration not stated),n,n,n,5.7,5.3
